Test results: publication PMC8154016 (ACS Omega, 2021)

Experiments:
[1] = test system: MCF-7 (breast) cancer cell line; assay: MTT assay, cell viability, MCF-7; assay type: cell-based; details: Homo sapiens, MCF7, 48 h, read-out: Cell viability (%) MCF-7 (breast), 100 μg/μL concentration of compound, 48 h, MTT, mean ± SD in triplicate
In short: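 Human MCF-7 breast cancer cells grown in DMEM with 10% FBS and 1% penicillin–streptomycin at 37 °C, 5% CO2, humidified. Test compound in DMSO (under 1% final) added at various dilutions for 48 h. MTT (5 mg/mL stock) then added for 240 min at 37 °C. Formazan dissolved in DMSO and absorbance read at 490 nm. Percent viability calculated; triplicate, mean ± SD.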

[2] = test system: A549 (lung) cancer cell line; assay: MTT assay, cell viability and IC50, A549; assay type: cell-based; details: Homo sapiens; for viability: A549, 48 h, read-out: Cell viability (%) A549 (lung), 100 μg/μL concentration of compound, 48 h, MTT, mean ± SD in triplicate
In short: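 A549 human lung cancer cells were grown in DMEM with 10% FBS and 1% penicillin–streptomycin at 37 °C in humidified 5% CO2. Cells were seeded in 96-well plates and exposed for 48 h to serial dilutions of the test compound in DMSO (<1% final). MTT (5 mg/mL solution as added) was applied for 240 min at 37 °C. Formazan was dissolved in DMSO and A490 read for % viability. Triplicate; mean ± SD.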

Structure (SMILES)	viability [1] [%]	viability [2] [%]	IC50 ([2]; A549, read-out: IC50 (μM) A549 (lung)) [µM]
Cn1c(=O)c2c(ncn2Cc2nnc(SCC(=O)Nc3ccccc3)n2-c2ccccc2)n(C)c1=O [Compound 11a, 2-(5-((1,3-Dimethyl-2,6-dioxo-2,3-dihydro-1H-purin-7(6H)-yl)methyl)-4-phenyl-4H-1,2,4-triazol-3-ylthio)-N-phenylacetamide]	34.7 ± 2.49	59.6 ± 1.36	–
Cc1ccc(NC(=O)CSc2nnc(Cn3cnc4c3c(=O)n(C)c(=O)n4C)n2-c2ccccc2)cc1C [Compound 11h, 2-(5-((1,3-Dimethyl-2,6-dioxo-2,3-dihydro-1H-purin-7(6H)-yl)methyl)-4-phenyl-4H-1,2,4-triazol-3-ylthio)-N-(3,4-dimethylphenyl)acetamide]	33.2 ± 2.77	55.4 ± 4.6	–
Cn1c(=O)c2c(ncn2Cc2nnc(SCC(=O)Nc3ccccc3Cl)n2-c2ccccc2)n(C)c1=O [Compound 11f, N-(2-Chlorophenyl)-2-(5-((1,3-dimethyl-2,6-dioxo-2,3-dihydro-1H-purin-7(6H)-yl)methyl)-4-phenyl-4H-1,2,4-triazol-3-ylthio)acetamide]	72.8 ± 6.35	55.4 ± 4.11	–
Cc1ccc(NC(=O)CSc2nnc(Cn3cnc4c3c(=O)n(C)c(=O)n4C)n2-c2ccccc2)cc1 [Compound 11g, 2-(5-((1,3-Dimethyl-2,6-dioxo-2,3-dihydro-1H-purin-7(6H)-yl)methyl)-4-phenyl-4H-1,2,4-triazol-3-ylthio)-N-p-tolylacetamide]	31.8 ± 3.16	21.7 ± 1.6	1.25 ± 1.6
Cn1c(=O)c2c(ncn2Cc2nnc(SCC(=O)Nc3ccc(F)cc3)n2-c2ccccc2)n(C)c1=O [Compound 11e, 2-(5-((1,3-Dimethyl-2,6-dioxo-2,3-dihydro-1H-purin-7(6H)-yl)methyl)-4-phenyl-4H-1,2,4-triazol-3-ylthio)-N-(4-fluorophenyl)acetamide]	54.8 ± 4.88	52.1 ± 3.66	–
Cn1c(=O)c2c(ncn2CC(=O)O)n(C)c1=O [Acefylline, Theophylline-7-acetic acid, reference compound]	86.3 ± 11.8	–	–
Cn1c(=O)c2c(ncn2Cc2nnc(SCC(=O)Nc3ccccc3F)n2-c2ccccc2)n(C)c1=O [Compound 11j, 2-(5-((1,3-Dimethyl-2,6-dioxo-2,3-dihydro-1H-purin-7(6H)-yl)methyl)-4-phenyl-4H-1,2,4-triazol-3-ylthio)-N-(2-fluorophenyl)acetamide]	63.7 ± 3.54	67.5 ± 4.27	–
Cn1c(=O)c2c(ncn2Cc2nnc(SCC(=O)Nc3ccc(Cl)c(Cl)c3)n2-c2ccccc2)n(C)c1=O [Compound 11d, N-(3,4-Dichlorophenyl)-2-(5-((1,3-dimethyl-2,6-dioxo-2,3-dihydro-1H-purin-7(6H)-yl)methyl)-4-phenyl-4H-1,2,4-triazol-3-ylthio)acetamide]	38.1 ± 4.04	46.2 ± 1.42	–
Cn1c(=O)c2c(ncn2Cc2nnc(SCC(=O)Nc3ccc(Cl)cc3Cl)n2-c2ccccc2)n(C)c1=O [Compound 11b, N-(2,4-Dichlorophenyl)-2-(5-((1,3-dimethyl-2,6-dioxo-2,3-dihydro-1H-purin-7(6H)-yl)methyl)-4-phenyl-4H-1,2,4-triazol-3-ylthio)acetamide]	69.4 ± 7.05	52.6 ± 5.07	–
Cc1ccc(NC(=O)CSc2nnc(Cn3cnc4c3c(=O)n(C)c(=O)n4C)n2-c2ccccc2)c(C)c1 [Compound 11c, 2-(5-((1,3-Dimethyl-2,6-dioxo-2,3-dihydro-1H-purin-7(6H)-yl)methyl)-4-phenyl-4H-1,2,4-triazol-3-ylthio)-N-(2,4-dimethylphenyl)acetamide]	38.7 ± 2.07	26.1 ± 1.86	–
